Source: ChEMBL document CHEMBL2311406, “Structure-based design of high-affinity macrocyclic peptidomimetics to block the menin-mixed lineage leukemia 1 (MLL1) protein-protein interaction” (J Med Chem, 2013)
pIC50, pKd, pKi: −log10 of the molar value. *1 amine or outer side, *2 acyl side, *3 side chain or, on linkers, in order; H or OH if unused. Where a SMILES comes first, the peptide text is derived from it. Bridges are numbered along the chain shown (N, C = ends). [ ]: non-standard residue; d: D form. The star is where a group is joined. 5FAM = O=C1OC2(c3ccc(O)cc3Oc3cc(O)ccc32)c2ccc(C(=O)*)cc21; Ala(indol-2-yl) = N[C@@H](Cc1cc2ccccc2[nH]1)C(=O)O; Phe(3-CF3) = N[C@@H](Cc1cccc(C(F)(F)F)c1)C(=O)O; Phe(3-Ph) = N[C@@H](Cc1cccc(-c2ccccc2)c1)C(=O)O; hhhhLys = O=C([C@H](CCCCCCCCN[*:3])N[*:1])[*:2]; X2 = CC(C)Cc1cccc(C[C@H](N[*:1])C(=O)[*:2])c1; Phe(3,5-F2) = N[C@@H](Cc1cc(F)cc(F)c1)C(=O)O; X1 = CCc1cccc(C[C@H](N[*:1])C(=O)[*:2])c1; Phe(3-Cl) = N[C@@H](Cc1cccc(Cl)c1)C(=O)O; Phe(4-Cl) = N[C@@H](Cc1ccc(Cl)cc1)C(=O)O; NH(CH2)9CO = O=C(CCCCCCCCCN[*:1])[*:2]; Phe(2-Cl) = N[C@@H](Cc1ccccc1Cl)C(=O)O; Phe(3-F) = N[C@@H](Cc1cccc(F)c1)C(=O)O; Phe(3-Me) = Cc1cccc(C[C@H](N)C(=O)O)c1; Phe(4-F) = N[C@@H](Cc1ccc(F)cc1)C(=O)O; Phe(2-F) = N[C@@H](Cc1ccccc1F)C(=O)O; Ahp(2) = CCCCC[C@H](N)C(=O)O; hLys = NCCCCC[C@H](N)C(=O)O; AEEEA = NCCOCCOCCOCC(=O)O; Ac5c = NC1(C(=O)O)CCCC1; Abu = CC[C@H](N)C(=O)O; Ac4c = NC1(C(=O)O)CCC1; Ac3c = NC1(C(=O)O)CC1; Aib = CC(C)(N)C(=O)O

What follows are compounds tested against T1, Menin (Homo sapiens, UniProt O00255) (assay: Binding affinity to menin (unknown origin) after 60 mins by fluorescence polarization assay).
T1 sequence (O00255 whole entry): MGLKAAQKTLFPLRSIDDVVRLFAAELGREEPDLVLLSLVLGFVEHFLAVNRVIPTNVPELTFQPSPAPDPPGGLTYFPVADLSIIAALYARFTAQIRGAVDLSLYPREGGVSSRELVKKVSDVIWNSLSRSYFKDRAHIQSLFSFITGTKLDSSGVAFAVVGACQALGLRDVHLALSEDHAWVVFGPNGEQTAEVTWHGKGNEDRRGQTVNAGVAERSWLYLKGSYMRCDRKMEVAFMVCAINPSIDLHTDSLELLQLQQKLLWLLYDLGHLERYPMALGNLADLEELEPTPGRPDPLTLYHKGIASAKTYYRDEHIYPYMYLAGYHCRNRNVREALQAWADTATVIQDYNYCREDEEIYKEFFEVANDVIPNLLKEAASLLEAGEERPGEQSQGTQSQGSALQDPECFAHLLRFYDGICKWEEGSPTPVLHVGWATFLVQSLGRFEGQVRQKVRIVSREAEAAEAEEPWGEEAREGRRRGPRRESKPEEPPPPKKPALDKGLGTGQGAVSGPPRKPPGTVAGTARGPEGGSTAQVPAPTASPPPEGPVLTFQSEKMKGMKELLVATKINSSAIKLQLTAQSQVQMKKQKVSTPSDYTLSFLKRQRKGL
In short: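 Competitive FP with fluorescein-labeled peptide tracers. Compound in DMSO (2% final) was added to a preincubated menin/tracer complex in 100 mM potassium phosphate pH 7.5 with 100 μg/mL bovine γ-globulin and 0.02% sodium azide. Menin/tracer/detergent were 30 nM/3 nM/0.005% Triton X-100 or 3 nM/2 nM/0.02% Tween-20. Ki was derived from the fitted IC50, probe Kd and assay concentrations.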

| Compound | pIC50 | pKi | pKd |
| --- | --- | --- | --- |
| N=C(N)NCCC[C@@H]1NC(=O)C2(CC2)NC(=O)[C@@H]2CCCN2C(=O)[C@H](Cc2ccccc2)NC(=O)[C@@H](N)CCCCCCCCNC(=O)[C@@H]2CCCN2C1=O (H-[hhhhLys]FP[Ac3c]RP; lactam 1-C) | 6.71 | 7.26 | – |
| N=C(N)NCCC[C@@H]1NC(=O)C2(CCC2)NC(=O)[C@@H]2CCCN2C(=O)[C@H](Cc2cccc(Cl)c2)NC(=O)[C@@H](N)CCCCCCCCNC(=O)[C@@H]2CCCN2C1=O (H-[hhhhLys][Phe(3-Cl)]P[Ac4c]RP; lactam 1-C) | 6.80 | 7.35 | – |
| N=C(N)NCCC[C@@H]1NC(=O)C2(CCC2)NC(=O)[C@@H]2CCCN2C(=O)[C@H](Cc2ccccc2F)NC(=O)[C@@H](N)CCCCCCCCNC(=O)[C@@H]2CCCN2C1=O (H-[hhhhLys][Phe(2-F)]P[Ac4c]RP; lactam 1-C) | 6.99 | 7.56 | – |
| Ac-RWRFPARP-NH2 | 6.63 | 7.15 | – |
| CC(C)Cc1cccc(C[C@@H]2NC(=O)[C@@H](N)CCCCCCCCNC(=O)[C@@H]3CCCN3C(=O)[C@H](CCCNC(=N)N)NC(=O)C3(CCC3)NC(=O)[C@@H]3CCCN3C2=O)c1 (H-[hhhhLys][X2]P[Ac4c]RP; lactam 1-C) | 4.44 | 4.94 | – |
| CC(=O)N[C@@H](CCCNC(=N)N)C(=O)N[C@@H](Cc1c[nH]c2ccccc12)C(=O)N[C@H]1CCCCCNC(=O)[C@@H]2CCCN2C(=O)[C@H](CCCNC(=N)N)NC(=O)[C@H](C)NC(=O)[C@@H]2CCCN2C(=O)[C@H](Cc2ccccc2)NC1=O (Ac-RW[hLys]FPARP; lactam 3-C) | 6.29 | 6.87 | – |
| CC(=O)N[C@H]1CCCCCCCCNC(=O)[C@@H]2CCCN2C(=O)[C@H](CCCNC(=N)N)NC(=O)[C@H](C)NC(=O)[C@@H]2CCCN2C(=O)[C@H](Cc2ccccc2)NC1=O (Ac-[hhhhLys]FPARP; lactam 1-C) | 5.67 | 6.23 | – |
| C[C@@H]1NC(=O)[C@@H]2CCCN2C(=O)[C@H](Cc2ccccc2)NC(=O)CCCCCCCCCNC(=O)[C@@H]2CCCN2C(=O)[C@H](CCCNC(=N)N)NC1=O (cyclo(ARP[NH(CH2)9CO]FP)) | 5.19 | 5.74 | – |
| N=C(N)NCCC[C@H](NC(=O)COCCOCCOCCNC(=O)c1ccc2c(c1)C(=O)OC21c2ccc(O)cc2Oc2cc(O)ccc21)C(=O)N[C@@H](Cc1cc2ccccc2[nH]1)C(=O)N[C@H]1CCCCCCCCNC(=O)[C@@H]2CCCN2C(=O)[C@H](CCCNC(=N)N)NC(=O)C2(CCC2)NC(=O)[C@@H]2CCCN2C(=O)[C@H](Cc2cc(F)cc(F)c2)NC1=O ({5FAM-AEEEA}-R[Ala(indol-2-yl)][hhhhLys][Phe(3,5-F2)]P[Ac4c]RP; lactam 3-C) | – | – | 8.85 |
| N=C(N)NCCC[C@@H]1NC(=O)C2(CCC2)NC(=O)[C@@H]2CCCN2C(=O)[C@H](Cc2ccc(Cl)cc2)NC(=O)[C@@H](N)CCCCCCCCNC(=O)[C@@H]2CCCN2C1=O (H-[hhhhLys][Phe(4-Cl)]P[Ac4c]RP; lactam 1-C) | 5.70 | 6.26 | – |
| CC(=O)N[C@@H](CCCNC(=N)N)C(=O)N[C@@H](Cc1c[nH]c2ccccc12)C(=O)N[C@H]1CCCCNC(=O)[C@@H]2CCCN2C(=O)[C@H](CCCNC(=N)N)NC(=O)[C@H](C)NC(=O)[C@@H]2CCCN2C(=O)[C@H](Cc2ccccc2)NC1=O (Ac-RWKFPARP; lactam 3-C) | 4.96 | 5.48 | – |
| Cc1cccc(C[C@@H]2NC(=O)[C@@H](N)CCCCCCCCNC(=O)[C@@H]3CCCN3C(=O)[C@H](CCCNC(=N)N)NC(=O)C3(CCC3)NC(=O)[C@@H]3CCCN3C2=O)c1 (H-[hhhhLys][Phe(3-Me)]P[Ac4c]RP; lactam 1-C) | 5.94 | 6.48 | – |
| N=C(N)NCCC[C@@H]1NC(=O)C2(CCCC2)NC(=O)[C@@H]2CCCN2C(=O)[C@H](Cc2ccccc2)NC(=O)[C@@H](N)CCCCCCCCNC(=O)[C@@H]2CCCN2C1=O (H-[hhhhLys]FP[Ac5c]RP; lactam 1-C) | 5.20 | 5.78 | – |
| N=C(N)NCCC[C@@H]1NC(=O)C2(CCC2)NC(=O)[C@@H]2CCCN2C(=O)[C@H](Cc2cccc(F)c2)NC(=O)[C@@H](N)CCCCCCCCNC(=O)[C@@H]2CCCN2C1=O (H-[hhhhLys][Phe(3-F)]P[Ac4c]RP; lactam 1-C) | 7.60 | 8.17 | – |
| Ac-RWRFPARPGTGRR-NH2 | 7.94 | 8.54 | – |
| CCc1cccc(C[C@@H]2NC(=O)[C@@H](N)CCCCCCCCNC(=O)[C@@H]3CCCN3C(=O)[C@H](CCCNC(=N)N)NC(=O)C3(CCC3)NC(=O)[C@@H]3CCCN3C2=O)c1 (H-[hhhhLys][X1]P[Ac4c]RP; lactam 1-C) | 5.34 | 5.88 | – |
| CC1(C)NC(=O)[C@@H]2CCCN2C(=O)[C@H](Cc2ccccc2)NC(=O)[C@@H](N)CCCCCCCCNC(=O)[C@@H]2CCCN2C(=O)[C@H](CCCNC(=N)N)NC1=O (H-[hhhhLys]FP[Aib]RP; lactam 1-C) | 6.65 | 7.17 | – |
| Ac-RFPARP-NH2 | 5.02 | 5.55 | – |
| N=C(N)NCCC[C@@H]1NC(=O)C2(CCC2)NC(=O)[C@@H]2CCCN2C(=O)[C@H](Cc2cccc(C(F)(F)F)c2)NC(=O)[C@@H](N)CCCCCCCCNC(=O)[C@@H]2CCCN2C1=O (H-[hhhhLys][Phe(3-CF3)]P[Ac4c]RP; lactam 1-C) | 5.60 | 6.14 | – |
| Ac-RWRFPAR-NH2 | 4.07 | 4.59 | – |
| CC(=O)N[C@@H](CCCNC(=N)N)C(=O)N[C@@H](Cc1c[nH]c2ccccc12)C(=O)N[C@H]1CCCCCCNC(=O)[C@@H]2CCCN2C(=O)[C@H](CCCNC(=N)N)NC(=O)[C@H](C)NC(=O)[C@@H]2CCCN2C(=O)[C@H](Cc2ccccc2)NC1=O | 7.20 | 7.76 | – |
| N=C(N)NCCC[C@@H]1NC(=O)C2(CCC2)NC(=O)[C@@H]2CCCN2C(=O)[C@H](Cc2ccc(F)cc2)NC(=O)[C@@H](N)CCCCCCCCNC(=O)[C@@H]2CCCN2C1=O (H-[hhhhLys][Phe(4-F)]P[Ac4c]RP; lactam 1-C) | 6.37 | 6.91 | – |
| C[C@@H]1NC(=O)[C@@H]2CCCN2C(=O)[C@H](Cc2ccccc2)NC(=O)[C@@H](N)CCCCCCCCNC(=O)[C@@H]2CCCN2C(=O)[C@H](CCCNC(=N)N)NC1=O (H-[hhhhLys]FPARP; lactam 1-C) | 6.18 | 6.71 | – |
| N=C(N)NCCC[C@@H]1NC(=O)C2(CCC2)NC(=O)[C@@H]2CCCN2C(=O)[C@H](Cc2cccc(-c3ccccc3)c2)NC(=O)[C@@H](N)CCCCCCCCNC(=O)[C@@H]2CCCN2C1=O (H-[hhhhLys][Phe(3-Ph)]P[Ac4c]RP; lactam 1-C) | 4.40 | 4.85 | – |
| CC[C@@H]1NC(=O)[C@@H]2CCCN2C(=O)[C@H](Cc2ccccc2)NC(=O)[C@@H](N)CCCCCCCCNC(=O)[C@@H]2CCCN2C(=O)[C@H](CCCNC(=N)N)NC1=O (H-[hhhhLys]FP[Abu]RP; lactam 1-C) | 4.97 | 5.50 | – |
| Ac-WRFPARP-NH2 | 5.97 | 6.51 | – |
| CCCCC[C@H](NC(=O)[C@H](Cc1c[nH]c2ccccc12)NC(=O)[C@H](CCCNC(=N)N)NC(C)=O)C(=O)N[C@@H](Cc1ccccc1)C(=O)N1CCC[C@H]1C(=O)N[C@@H](C)C(=O)N[C@@H](CCCNC(=N)N)C(=O)N1CCC[C@H]1C(=O)NCC (Ac-RW[Ahp(2)]FPARP-NHEt) | 5.13 | 5.66 | – |
| CC(=O)N[C@@H](CCCNC(=N)N)C(=O)N[C@@H](Cc1c[nH]c2ccccc12)C(=O)N[C@H]1CCCCCCCCNC(=O)[C@@H]2CCCN2C(=O)[C@H](CCCNC(=N)N)NC(=O)[C@H](C)NC(=O)[C@@H]2CCCN2C(=O)[C@H](Cc2ccccc2)NC1=O (Ac-RW[hhhhLys]FPARP; lactam 3-C) | 7.60 | 8.16 | – |
| N=C(N)NCCC[C@@H]1NC(=O)C2(CCC2)NC(=O)[C@@H]2CCCN2C(=O)[C@H](Cc2ccccc2Cl)NC(=O)[C@@H](N)CCCCCCCCNC(=O)[C@@H]2CCCN2C1=O (H-[hhhhLys][Phe(2-Cl)]P[Ac4c]RP; lactam 1-C) | 6.95 | 7.52 | – |
| CC(=O)N[C@@H](CCCNC(=N)N)C(=O)N[C@@H](Cc1c[nH]c2ccccc12)C(=O)N[C@H]1CCCCCCCCCNC(=O)[C@@H]2CCCN2C(=O)[C@H](CCCNC(=N)N)NC(=O)[C@H](C)NC(=O)[C@@H]2CCCN2C(=O)[C@H](Cc2ccccc2)NC1=O | 6.84 | 7.37 | – |
